Data on three molecules can be found in ChEMBL document CHEMBL4732021, “Repurposing the HCV NS3-4A protease drug boceprevir as COVID-19 therapeutics” (RSC Med Chem, 2021).

The structures appear in SMILES notation. The source made the active and inactive calls. The rule behind the calls is not given here.

The subject of data set [1] is Murine hepatitis virus. Nature of the data set: Antiviral activity against MHV-A59 infected in LR7 cells assessed as reduction in N protein production at 400 nM treated 2 hrs after post viral infection and measured after 6 hrs by Western blot analysis. The class given is functional, organism-based. The method in brief: (§1)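 LR7 cells (1×10^5/well) infected with MHV A59 at MOI 1 for 1 h, washed, then held in DMEM with 2% FBS. Compound (4 nM–40 µM, tenfold steps) was added at 2 h p.i. and cells were harvested at 8 h p.i. Western blot probed for MHV N protein, normalized to GAPDH and expressed relative to the 0.1% DMSO control. Mock and 400 nM bafilomycin A1 served as controls. ≥3 independent experiments.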
(In western blotting, separated proteins are transferred to a membrane and probed.)

Data set [2] has as its system Murine hepatitis virus. Nature of the data set: Antiviral activity against MHV-A59 infected in LR7 cells assessed as reduction in number of infected cells at 400 nM treated 2 hrs after post viral infection and measured after 6 hrs by DAPI staining based immunofluorescence analysis. The class given is functional, organism-based. The gist of the method:
(§2)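 MHV A59 infection of LR7 cells on coverslips at MOI 1. Compound (4 nM–40 µM, tenfold dilutions) was added 2 h p.i. and cells were fixed at 8 h p.i. with 4% paraformaldehyde. Cells were permeabilized with 0.2% Triton X-100 and stained with anti-nsp2/nsp3 antiserum, an Alexa-488 secondary and DAPI. nsp2/nsp3-positive cells were counted by confocal microscopy relative to the DMSO control. ≥3 independent experiments.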

Data set [3] can be described thus: Cmax in human. It is filed as ADME.
Data set [4] can be described thus: Inhibition of SARS-CoV-2 3CL protease expressed in Escherichia coli BL21 DE3 using 2-aminobenzoyl-SVTLQSG-Tyr(NO2)-R as substrate preincubated with substrate for 15 mins followed by compound addition and measured after 1 hr by FRET assay. On the set-up: species or system Severe acute respiratory syndrome coronavirus 2.
The nature of data set [5]: Cytotoxicity against African green monkey Vero E6 cells assessed as maximum non-toxic concentration after 6 hrs by MTT assay. The settings on record: chlorocebus aethiops. It is filed as cell-based. The gist of the method: (§3)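 Vero E6 or LR7 cells seeded at 1×10^4/well were grown 24 h in DMEM with 10% FBS at 37 °C and 5% CO2. Serial drug dilutions (0–500 µM) were added for 6 h (legend) or 8 h (methods). Viability was normalized to the 0.1% DMSO control.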
(In general: Formazan colour is commonly taken as a measure of viable cells.)

Data set [6] in a line: Cytotoxicity against mouse LR7 cells assessed as maximum non-toxic concentration after 6 hrs by MTT assay. It is filed as cell-based. The method in brief: as §3
Data set [7] concerns Murine hepatitis virus. Nature of the data set: Antiviral activity against MHV-A59 infected in LR7 cells assessed as reduction in N protein production at 40 uM treated 2 hrs after post viral infection and measured after 6 hrs by Western blot analysis relative to control. The class given is functional. Details: scale not given: the % may be the effect or the level left. The method in brief:
as §1

In data set [8] the test system is Murine hepatitis virus. Nature of the data set: Antiviral activity against MHV-A59 infected in LR7 cells assessed as reduction in number of infected cells at 40 uM treated 2 hrs after post viral infection and measured after 6 hrs by DAPI staining based immunofluorescence analysis relative to control. Details: scale not given: the % may be the effect or the level left. The class given is functional. The method in brief: as §2

The subject of data set [9] is Murine hepatitis virus. Nature of the data set: Antiviral activity against MHV-A59 infected in LR7 cells assessed as reduction in N protein production at 4 nM treated 2 hrs post viral infection and measured after 6 hrs by Western blot analysis. Details: scale not given: the % may be the effect or the level left. The class given is functional. The gist of the method:
as §1

In data set [10] the test system is Murine hepatitis virus. Nature of the data set: Antiviral activity against MHV-A59 infected in LR7 cells assessed as reduction in number of infected cells at 40 nM treated 2 hrs post viral infection and measured after 6 hrs by immunofluorescence analysis. The class given is functional. Details: scale not given: the % may be the effect or the level left. The gist of the method:
as §2

Data set [11] deals with Murine hepatitis virus. Nature of the data set: Antiviral activity against MHV-A59 infected in […] cells assessed as reduction in viral gene expression at 100 uM treated 2 hrs post viral infection and measured after 6 hrs by RT-PCR analysis. The class given is functional, organism-based.
Data set [12] relates to Murine hepatitis virus. Nature of the data set: Antiviral activity against MHV-A59 infected in Vero E6 cells assessed as reduction in viral gene expression at 10 uM treated 2 hrs post viral infection and measured after 6 hrs by RT-PCR analysis. The class given is functional. On the set-up: scale not given: the % may be the effect or the level left.
Data set [13] deals with Murine hepatitis virus. Nature of the data set: Antiviral activity against MHV-A59 infected in LR7 cells assessed as reduction in N protein production measured after 6 hrs by Western blot analysis relative to control. It is filed as functional, organism-based. The note with it: dose 0.004-40 µM. The gist of the method:
as §1

Data set [14] relates to Severe acute respiratory syndrome coronavirus 2. Nature of the data set: Inhibition of SARS-CoV-2 3CL protease expressed in Escherichia coli BL21 DE3 at 200 uM using 2-aminobenzoyl-SVTLQSG-Tyr(NO2)-R as substrate preincubated with substrate for 15 mins followed by compound addition and measured after 1 hr by FRET assay relative to control.

Take `CO/C1=C\C(C)=C\[C@@H](C)[C@@H](O)[C@@H](C)C/C(C)=C/C=C/[C@H](OC)[C@@H]([C@@H](C)[C@@H](O)[C@H](C)[C@@]2(O)C[C@@H](O)[C@H](C)[C@@H](C(C)C)O2)OC1=O`: the outcome in the data set with Murine hepatitis virus [1] and with Murine hepatitis virus [2] was Active.

For the molecule `CC(C)(C)NC(=O)N[C@H](C(=O)N1C[C@H]2[C@@H]([C@H]1C(=O)NC(CC1CCC1)C(=O)C(N)=O)C2(C)C)C(C)(C)C` (some centres undefined) [BOCEPREVIR], in [3], the peak level (Cmax) was 1720 ng/mL. Also, in data set [4], inhibition was half-maximal at 1.59 µM (IC50). Besides, the MNTC at 6 h in data set [5] and in [6] was 72.5 µM each time. In addition, the Activity was 90% in the data set on Murine hepatitis virus [7]; 75% in the data set on Murine hepatitis virus [8]; 40% in the data set on Murine hepatitis virus [9]; 25% with Murine hepatitis virus [10]; 50% in the data set with Murine hepatitis virus [12]; “Dose-dependent effect” with Murine hepatitis virus [13]. Besides, the outcome in the data set on Murine hepatitis virus [11] was Active.

As to `CCC[C@H](NC(=O)[C@@H]1[C@H]2CCC[C@H]2CN1C(=O)[C@@H](NC(=O)[C@@H](NC(=O)c1cnccn1)C1CCCCC1)C(C)(C)C)C(=O)C(=O)NC1CC1` [TELAPREVIR], the IC50 (usually the concentration needed to halve the response being measured) in data set [4] came to 55.7 µM. Also, the inhibition – broadly, the percentage by which the read-out fell short of the control – in data set [14] stood at 100%. Further, the MNTC at 6 h in data set [5] and in data set [6] was 72.5 µM each time. For the same molecule, the outcome in the data set on Murine hepatitis virus [7] and with Murine hepatitis virus [8] was inactive.
